From article PMC5079820 (Bioorganic & medicinal chemistry, 2016) come the findings set out here.

Data set [1] concerns p-c-Met in MDA-MB-231/GFP tumors. As to the kind of experiment: Western blot of p-c-Met in excised xenograft tumors. The class given is in vivo, athymic nude mice. To be noted: 10 mg/kg i.p., 3X/week, vs vehicle-treated control. In short, it runs like this: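 Xenografts were MDA-MB-231/GFP cells in the mammary fat pad of female athymic nude mice, 5 per group. Test compound (i.p., 10 mg/kg, 3×/week) or vehicle (DMSO stock diluted in PBS/0.1% Tween 80) was given. At termination, tumors were excised, snap-frozen, homogenized and lysed. Lysates were immunoblotted for p-c-Met: SDS gels, PVDF, 5% BSA/TBST block, primary antibodies overnight at 4 °C, HRP secondaries, chemiluminescence.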

For data set [2], the target named is IGF1R (Homo sapiens, UniProt P08069). As to the kind of experiment: SelectScreen kinase profiling, IGF1R. To be noted: read-out: Mean % inhibition at 10 μM, IGF1R, 10 μM. It counts as biochemical. The method in brief: (§1)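 Test compound was screened at a single 10 μM concentration through an outsourced kinase selectivity panel (SelectScreen). Percent inhibition of each kinase was determined by time-resolved FRET assay.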
Sequence of IGF1R (P08069 31-1367): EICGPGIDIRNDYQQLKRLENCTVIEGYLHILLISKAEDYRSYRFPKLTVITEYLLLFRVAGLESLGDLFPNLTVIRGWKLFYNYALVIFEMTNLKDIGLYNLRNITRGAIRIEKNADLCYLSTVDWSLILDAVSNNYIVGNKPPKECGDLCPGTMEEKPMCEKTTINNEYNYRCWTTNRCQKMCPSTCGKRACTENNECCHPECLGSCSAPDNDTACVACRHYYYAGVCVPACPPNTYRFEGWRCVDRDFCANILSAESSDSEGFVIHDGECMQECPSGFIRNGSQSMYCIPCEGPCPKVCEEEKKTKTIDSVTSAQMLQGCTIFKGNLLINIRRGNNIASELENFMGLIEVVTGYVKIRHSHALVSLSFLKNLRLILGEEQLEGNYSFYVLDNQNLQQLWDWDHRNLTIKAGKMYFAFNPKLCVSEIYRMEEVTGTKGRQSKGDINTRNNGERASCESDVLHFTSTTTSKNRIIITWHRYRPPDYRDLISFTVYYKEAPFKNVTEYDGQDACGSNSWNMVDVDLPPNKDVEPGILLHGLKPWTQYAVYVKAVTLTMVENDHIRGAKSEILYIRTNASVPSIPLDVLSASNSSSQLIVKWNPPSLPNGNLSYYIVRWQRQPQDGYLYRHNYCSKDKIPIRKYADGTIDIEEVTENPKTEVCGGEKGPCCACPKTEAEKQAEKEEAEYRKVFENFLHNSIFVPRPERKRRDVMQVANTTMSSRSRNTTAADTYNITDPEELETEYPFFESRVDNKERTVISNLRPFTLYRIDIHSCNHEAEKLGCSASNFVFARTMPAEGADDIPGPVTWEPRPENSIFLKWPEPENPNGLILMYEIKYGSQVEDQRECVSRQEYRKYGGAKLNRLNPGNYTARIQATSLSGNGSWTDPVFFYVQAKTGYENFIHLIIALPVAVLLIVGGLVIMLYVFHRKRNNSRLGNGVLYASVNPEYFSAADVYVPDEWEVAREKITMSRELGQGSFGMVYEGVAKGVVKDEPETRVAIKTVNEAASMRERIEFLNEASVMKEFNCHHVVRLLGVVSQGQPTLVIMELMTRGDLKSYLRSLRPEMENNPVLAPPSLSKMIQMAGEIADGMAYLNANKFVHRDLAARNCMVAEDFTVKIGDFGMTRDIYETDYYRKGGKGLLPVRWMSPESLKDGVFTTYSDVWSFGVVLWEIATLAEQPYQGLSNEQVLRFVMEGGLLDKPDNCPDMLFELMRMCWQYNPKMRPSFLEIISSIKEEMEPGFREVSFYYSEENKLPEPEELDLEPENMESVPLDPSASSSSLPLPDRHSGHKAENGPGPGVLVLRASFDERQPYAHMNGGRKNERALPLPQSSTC

Data set [3] deals with ERBB2 (HER2) (Homo sapiens, UniProt P04626). The data set is described as follows: SelectScreen kinase profiling, HER2. It counts as biochemical. Conditions: read-out: Mean % inhibition at 10 μM, ERBB2 (HER2), 10 μM. In short, it runs like this: as §1
Sequence of ERBB2 (HER2) (P04626 23-1255): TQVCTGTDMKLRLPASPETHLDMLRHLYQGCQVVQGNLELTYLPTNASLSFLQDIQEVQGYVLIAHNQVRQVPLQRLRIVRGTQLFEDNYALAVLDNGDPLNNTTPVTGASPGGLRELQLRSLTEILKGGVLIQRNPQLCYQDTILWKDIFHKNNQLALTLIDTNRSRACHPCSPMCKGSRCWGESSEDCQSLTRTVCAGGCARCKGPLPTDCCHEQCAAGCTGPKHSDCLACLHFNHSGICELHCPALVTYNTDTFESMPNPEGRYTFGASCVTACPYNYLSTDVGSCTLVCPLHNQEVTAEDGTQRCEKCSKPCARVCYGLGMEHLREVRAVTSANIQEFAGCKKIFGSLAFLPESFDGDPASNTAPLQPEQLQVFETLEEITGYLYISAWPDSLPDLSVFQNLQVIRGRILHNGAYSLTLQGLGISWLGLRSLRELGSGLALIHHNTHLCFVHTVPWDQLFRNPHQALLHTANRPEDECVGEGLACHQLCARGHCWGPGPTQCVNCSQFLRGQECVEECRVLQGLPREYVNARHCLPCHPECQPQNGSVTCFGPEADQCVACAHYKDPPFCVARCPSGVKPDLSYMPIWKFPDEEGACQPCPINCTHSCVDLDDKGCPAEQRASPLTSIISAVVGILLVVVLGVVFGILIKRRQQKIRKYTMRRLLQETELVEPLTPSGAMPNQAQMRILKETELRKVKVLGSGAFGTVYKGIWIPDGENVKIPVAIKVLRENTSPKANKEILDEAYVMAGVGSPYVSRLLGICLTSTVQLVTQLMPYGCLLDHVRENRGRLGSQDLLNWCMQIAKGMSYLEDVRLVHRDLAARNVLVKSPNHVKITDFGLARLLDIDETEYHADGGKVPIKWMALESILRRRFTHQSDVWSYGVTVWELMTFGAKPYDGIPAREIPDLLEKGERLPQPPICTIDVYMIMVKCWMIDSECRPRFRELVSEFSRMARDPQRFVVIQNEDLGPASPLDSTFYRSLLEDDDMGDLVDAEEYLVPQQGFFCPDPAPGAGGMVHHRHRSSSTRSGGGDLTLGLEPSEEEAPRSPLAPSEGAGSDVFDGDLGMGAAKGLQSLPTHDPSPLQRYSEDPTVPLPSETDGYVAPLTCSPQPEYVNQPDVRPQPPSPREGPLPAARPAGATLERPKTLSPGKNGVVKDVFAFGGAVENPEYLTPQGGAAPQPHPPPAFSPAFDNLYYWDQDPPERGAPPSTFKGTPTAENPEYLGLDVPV
The test system of data set [4] is p-Akt, p-mTOR, p-FAK, paxillin, p-MAPK in MDA-MB-231 cells. As to the kind of experiment: Western blot of c-Met downstream effectors in cells. The class given is cell-based, human. Conditions: MDA-MB-231, Western blot. In short, it runs like this: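 MDA-MB-231 cells were seeded at 5 × 10^5 per 100 mm dish, attached overnight, then treated with test compound or DMSO vehicle for 72 h in serum-reduced medium with 10 ng/ml HGF. Lysates (30 μg) were run on Tris/glycine/SDS gels and transferred to PVDF. Blots were blocked 2 h in 5% BSA/TBST, probed with primary antibodies overnight at 4 °C and HRP secondaries 1 h at rt, and detected by chemiluminescence.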

Data set [5] has as its target ABL1 (Homo sapiens, UniProt P00519). As to the kind of experiment: SelectScreen kinase profiling, ABL1. It counts as biochemical. Conditions: read-out: Mean % inhibition at 10 μM, ABL1, 10 μM. The method in brief: as §1
Data set [6] addresses MST1R (RON) (Homo sapiens, UniProt Q04912). The data set is described as follows: SelectScreen kinase profiling, MST1R. It counts as biochemical. Conditions: read-out: Mean % inhibition at 10 μM, MST1R (RON), 10 μM. The method in brief: as §1
The test system of data set [7] is MDA-MB-231/GFP tumor cells. The data set is described as follows: Breast cancer xenograft in athymic nude mice. The class given is in vivo. Conditions: 10 mg/kg i.p., 3X/week, throughout the study. In short, it runs like this: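 Female athymic nude mice (5–6 weeks old) received 1 × 10^6 MDA-MB-231/GFP cells in RPMI-1640 into the mammary fat pad. At about 50 mm3 (day 10), mice were randomized, 5 per group. Test compound was dissolved as a DMSO stock, diluted in sterile PBS with 0.1% Tween 80, and given i.p. at 10 mg/kg three times weekly. Controls got the same vehicle volume. Body weight was monitored regularly.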

Data set [8] has as its system c-Met phosphorylation in MDA-MB-231 cells. The data set is described as follows: Western blot of c-Met phosphorylation in cells. The class given is cell-based, human. To be noted: MDA-MB-231, Western blot, 72 h.
The test system of data set [9] is MCF-10A mammary epithelial cells. As to the kind of experiment: Cytotoxicity assay. The class given is cell-based. To be noted: 24 h, MTT.
For data set [10], the system named is MDA-MB-231 cells. The data set is described as follows: Lactate dehydrogenase. It counts as cell-based. To be noted: MDA-MB-231, effective anticancer concentrations, 24 h. In short, it runs like this:
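MDA-MB-231 cells were seeded at 3 × 10^4 cells/well and allowed to attach, then exposed to test compound in medium with 5% FBS for 24 h at 37 °C, 5% CO2. Controls: Triton X-100 wells (maximum release) and […], in triplicate. Supernatant was incubated with NAD+/lactic acid/INT/diaphorase for 30 min at rt, and A490 was read. % cytotoxicity was calculated relative to spontaneous and maximum release.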

Sequence of ABL1 (P00519 whole entry): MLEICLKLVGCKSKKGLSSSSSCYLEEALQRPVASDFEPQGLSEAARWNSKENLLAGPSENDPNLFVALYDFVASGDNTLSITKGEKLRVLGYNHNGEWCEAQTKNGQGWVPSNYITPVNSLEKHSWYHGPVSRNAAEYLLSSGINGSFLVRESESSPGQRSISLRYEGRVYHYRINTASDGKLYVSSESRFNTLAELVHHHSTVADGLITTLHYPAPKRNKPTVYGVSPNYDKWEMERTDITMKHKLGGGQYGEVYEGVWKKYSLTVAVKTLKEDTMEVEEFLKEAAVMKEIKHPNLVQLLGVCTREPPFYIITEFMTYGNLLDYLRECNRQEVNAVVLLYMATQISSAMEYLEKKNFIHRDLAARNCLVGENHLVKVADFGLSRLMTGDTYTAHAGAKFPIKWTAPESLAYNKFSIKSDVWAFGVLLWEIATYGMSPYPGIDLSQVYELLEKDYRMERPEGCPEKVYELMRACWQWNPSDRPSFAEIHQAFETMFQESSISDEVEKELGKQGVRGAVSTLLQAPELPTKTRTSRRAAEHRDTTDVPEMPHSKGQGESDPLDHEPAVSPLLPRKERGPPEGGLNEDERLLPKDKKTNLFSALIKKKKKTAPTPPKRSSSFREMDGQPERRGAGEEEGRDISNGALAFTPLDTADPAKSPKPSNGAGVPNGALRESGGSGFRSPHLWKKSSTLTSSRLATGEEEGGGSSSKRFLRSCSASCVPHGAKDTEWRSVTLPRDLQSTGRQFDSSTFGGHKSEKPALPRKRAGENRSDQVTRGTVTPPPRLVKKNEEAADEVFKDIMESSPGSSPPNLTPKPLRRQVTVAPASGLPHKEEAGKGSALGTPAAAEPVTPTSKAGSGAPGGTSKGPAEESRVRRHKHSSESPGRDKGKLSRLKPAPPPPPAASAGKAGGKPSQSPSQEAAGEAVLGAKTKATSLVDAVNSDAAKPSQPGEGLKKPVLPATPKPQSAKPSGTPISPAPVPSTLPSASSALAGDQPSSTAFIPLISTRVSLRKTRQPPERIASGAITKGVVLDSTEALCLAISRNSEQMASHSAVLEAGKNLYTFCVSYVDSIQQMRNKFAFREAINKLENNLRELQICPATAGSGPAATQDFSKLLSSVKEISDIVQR
Sequence of MST1R (RON) (Q04912 25-1400): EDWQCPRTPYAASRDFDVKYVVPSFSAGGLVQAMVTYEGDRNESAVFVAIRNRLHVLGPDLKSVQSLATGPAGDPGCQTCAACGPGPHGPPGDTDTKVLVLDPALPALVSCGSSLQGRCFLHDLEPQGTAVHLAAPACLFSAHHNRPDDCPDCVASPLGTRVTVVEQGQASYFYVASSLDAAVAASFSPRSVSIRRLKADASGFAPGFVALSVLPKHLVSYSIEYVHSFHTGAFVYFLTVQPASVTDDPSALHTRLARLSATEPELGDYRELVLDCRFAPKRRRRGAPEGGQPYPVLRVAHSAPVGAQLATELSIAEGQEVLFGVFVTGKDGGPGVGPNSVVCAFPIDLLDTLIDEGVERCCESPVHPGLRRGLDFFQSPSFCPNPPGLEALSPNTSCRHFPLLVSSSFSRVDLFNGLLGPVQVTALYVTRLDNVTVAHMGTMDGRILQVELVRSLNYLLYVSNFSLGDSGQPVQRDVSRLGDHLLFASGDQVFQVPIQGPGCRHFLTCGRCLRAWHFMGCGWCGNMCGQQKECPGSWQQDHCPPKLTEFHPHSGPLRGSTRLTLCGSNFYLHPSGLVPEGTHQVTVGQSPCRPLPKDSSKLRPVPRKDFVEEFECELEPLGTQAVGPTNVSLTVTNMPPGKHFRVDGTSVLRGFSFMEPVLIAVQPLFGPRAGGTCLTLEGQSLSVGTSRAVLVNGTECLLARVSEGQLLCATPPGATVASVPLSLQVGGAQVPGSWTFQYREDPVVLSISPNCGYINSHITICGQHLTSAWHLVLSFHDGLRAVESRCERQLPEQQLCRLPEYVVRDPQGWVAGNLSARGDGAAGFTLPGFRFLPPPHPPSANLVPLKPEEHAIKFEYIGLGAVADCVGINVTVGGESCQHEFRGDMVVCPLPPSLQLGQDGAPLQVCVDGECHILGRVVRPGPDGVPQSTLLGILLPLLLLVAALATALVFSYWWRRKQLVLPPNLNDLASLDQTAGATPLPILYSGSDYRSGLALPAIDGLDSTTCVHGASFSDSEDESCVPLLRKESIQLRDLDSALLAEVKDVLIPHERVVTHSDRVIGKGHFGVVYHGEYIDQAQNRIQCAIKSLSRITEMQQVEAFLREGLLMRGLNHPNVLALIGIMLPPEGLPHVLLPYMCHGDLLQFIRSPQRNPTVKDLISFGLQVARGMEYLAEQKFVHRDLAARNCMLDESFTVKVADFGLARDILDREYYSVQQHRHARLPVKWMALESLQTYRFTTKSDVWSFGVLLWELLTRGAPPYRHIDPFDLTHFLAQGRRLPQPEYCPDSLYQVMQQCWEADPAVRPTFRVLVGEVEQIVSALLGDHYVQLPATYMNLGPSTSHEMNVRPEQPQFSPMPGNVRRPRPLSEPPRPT

In the case of `C/C1=C\[C@H](OC(=O)Nc2cc(C(F)(F)F)cc(C(F)(F)F)c2)C[C@](C)(O)/C=C/[C@H](C(C)C)CC/C(C)=C/CC1` [Compound 20, 6-O-[(N-(3,5-bis-(trifluoromethyl)phenyl)carbamoyl)]-(1S,2E,4S,7E,11E)-2,7,11-cembratriene-4,6-diol], the “level of p-c-Met in excised tumors” value in data set [1] is reported as “significant decrease”. For the same compound, the inhibition at 10 µM in [2] is 30 to 35%; in data set [3] it was 23%; in data set [5], 30 to 35%; in [6], 30 to 35%. Also, the “levels of p-Akt, p-mTOR and p-FAK” value in [4] is given as “significant reductions”. The paxillin phosphorylation result in data set [4] is “phosphorylation reduction”. Moreover, in [4] (compared to untreated cells), the p-MAPK level entry is “dose-dependent downregulation”. Moreover, the “average body weight difference between treatment and vehicle groups” value in data set [7] was “non-significant”. The “effect on p-Met (phosphorylated c-Met) level” value in data set [8] is “significant concentration-dependent downregulation”. Besides, the “cellular death at effective doses” value in [9] is listed as “didn’t induce a significant cellular death”. In [10], the “LDH release (necrosis marker)” value is listed as “minimal”.
